Activity calls are given as the source filed them. The calls are words filed in the database; no cut-off is given here.
What was measured:
NCI-H1703 [1] = assay: Antiproliferative activity against human NCI-H1703 cells expressing FASN assessed as reduction in cell viability after 72 hrs by MTS assay; assay type: functional, cell-based; settings: NCI-H1703, 72 h
Procedure, shortened: (§1)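 ATCC-sourced cells. H1299, H1650, H1703 and PC-9 were grown in RPMI 1640 with 10% FBS. A549 was grown in high-glucose DMEM with 10% FBS and 1 mM pyruvate. SAEC was grown in BEGM. Cells were seeded at 3 × 10^3 per well (H1650 3.5 × 10^3) and left to attach overnight. Serial dilutions from DMSO stocks were added, 0.1% DMSO final, for 72 h at 37 °C, 5% CO2. Medium was replaced, MTS added, and A490 read after 2 h. IC50 was taken from % viability versus log concentration, 3 experiments.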

[2] = Selectivity index, ratio of IC50 for human SAE cells lacking FASN expression to IC50 for human NCI-H1703 cells expressing FASN
Procedure, shortened: (§2)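 Index is the SAEC IC50 divided by the IC50 in the FASN-expressing NSCLC line. IC50s came from MTS viability after 72 h exposure at 37 °C, 5% CO2, DMSO 0.1% v/v. Absorbance was read at 490 nm after 2 h. The fit was % viability against log concentration, with 4 technical repeats and 3 independent experiments. NSCLC lines were grown in RPMI/10% FBS; SAEC in BEGM.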

NCI-H1299 = assay: Antiproliferative activity against human NCI-H1299 cells expressing FASN assessed as reduction in cell viability after 72 hrs by MTS assay; assay type: functional, cell-based; settings: NCI-H1299, 72 h; procedure, shortened: as §1
[3] = Selectivity index, ratio of IC50 for human SAE cells lacking FASN expression to IC50 for human NCI-H1299 cells expressing FASN expression; procedure, shortened: as §2
NCI-H1650 = assay: Antiproliferative activity against human NCI-H1650 cells expressing FASN assessed as reduction in cell viability after 72 hrs by MTS assay; assay type: functional, cell-based; settings: NCI-H1650, 72 h; procedure, shortened: as §1
[4] = Selectivity index, ratio of IC50 for human SAE cells lacking FASN expression to IC50 for human NCI-H1650 cells expressing FASN; procedure, shortened: as §2
PC-9 [5] = assay: Antiproliferative activity against human PC9 cells harboring FASN expression and EGFR delE746-A750 mutant assessed as reduction in cell viability after 72 hrs by MTS assay; assay type: functional, cell-based; settings: PC-9, 72 h; procedure, shortened: as §1
[6] = Cytotoxicity against human SAE cells lacking FASN expression assessed as reduction in cell viability after 72 hrs by MTS assay; assay type: cell-based; procedure, shortened: as §1
NCI-H1703 [7] = assay: Induction of apoptosis in human NCI-H1703 cells expressing FASN assessed as increase in late apoptotic cells at 100 uM after 72 hrs by Annexin-V FITC staining/PI-based flow cytometry; assay type: functional, cell-based
Procedure, shortened: (§3)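 H1703 or PC-9 cells seeded at 1.5 × 10^5 cells/2 mL in 6-well plates and left to attach overnight. Treated at 100 µM, with a 0.1% DMSO vehicle control, at 37 °C and 5% CO2. Exposure is given as 72 h in the results and 48 h in the methods. Cells were harvested, rinsed in ice-cold PBS, stained with Annexin V-FITC/PI in binding buffer and read by flow cytometry. Early apoptosis was Annexin V+ only; late apoptosis was double positive. Triplicates.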

PC-9 [8] = assay: Induction of apoptosis in human PC9 cells harboring FASN expression and EGFR delE746-A750 mutant at 100 uM after 72 hrs by Annexin-V FITC/PI staining-based flow cytometry; assay type: functional, cell-based; procedure, shortened: as §3
[9] = biological target: Fatty acid synthase (Homo sapiens) (UniProt P49327); assay: Inhibition of full length human FASN transfected in HeLa cell lysates at 10 uM using acetyl Co-A/malonyl Co-A as substrate preincubated with enzyme for 2 hrs followed by substrate addition measured after 10 mins in presence of NADPH by microplate reader analysis; assay type: subcellular; settings: Lysate
Procedure, shortened: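 Human FASN was made by in vitro translation from a FASN plasmid. Lysate was diluted 3:7 in 100 mM potassium phosphate, pH 6.5, 1 mM EDTA. It was preincubated with compound (10 µM final) for 2 h at 37 °C. Buffer containing acetyl-CoA (55 µM) and NADPH (330 µM) was added, then the reaction was started with malonyl-CoA (500 µM stock). A340 was read at 0 and 10 min; triplicates.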

[10] = biological target: Fatty acid synthase (Homo sapiens) (UniProt P49327); assay: (§4) Inhibition of FASN in human PC9 cells harboring FASN expression and EGFR delE746-A750 mutant assessed as disruption of AKT/FASN positive feedback loop by measuring decrease in FASN expression at 100 uM after 48 hrs by Western immunoblot based densitometric assay relative to control; assay type: cell-based
Procedure, shortened: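 PC-9 or H1703 cells were seeded at 8 × 10^5 per 100 mm dish and treated for 48 h at 1 or 5 µM (or 5, 50 and 100 µM). RIPA lysates were BCA-quantified and run on 8% SDS-PAGE, then transferred to PVDF. Blots were probed for FASN, AKT, phospho-AKT S473 and GAPDH and detected by ECL. Bands were quantified by densitometry and normalised to vehicle control.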

[11] = biological target: Fatty acid synthase (Homo sapiens) (UniProt P49327); assay: as §4, with “measuring” for “measuring decrease in”, “hrs in presence of exogenous lipid concentrate” for “hrs”; assay type: cell-based
Procedure, shortened: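 PC-9 cells were seeded at 8 × 10^5 per 100 mm dish, attached overnight, then treated 48 h with compound plus chemically defined lipid concentrate. Cells were lysed in RIPA with protease inhibitors and protein quantified by BCA. Lysates were run on 8% SDS-PAGE and blotted to PVDF. Blots were probed for FASN (1:2,000, PBS-T/milk block) and GAPDH. ECL detection; FASN/GAPDH densitometry normalised to untreated control.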

[12] = biological target: Fatty acid synthase (Homo sapiens) (UniProt P49327); assay: as §4, with “in ratio of phosphoAKT/AKT” for “in FASN”; assay type: cell-based
Procedure, shortened: (§5)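 PC-9 cells were seeded at 8 × 10^5 per 100 mm dish and treated 48 h with compound, with or without chemically defined lipid concentrate (vehicle control included). RIPA lysates with protease inhibitors were BCA-quantified and run on 8% SDS-PAGE, then PVDF. Blots were probed for phospho-AKT Ser473 and total AKT (each 1:1,000, TBS-T/milk block). ECL detection; pAKT/AKT densitometry normalised to untreated control.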

[13] = biological target: Fatty acid synthase (Homo sapiens) (UniProt P49327); assay: as §4, with “ratio of phosphoAKT/AKT” for “decrease in FASN”, “hrs in presence of exogenous lipid concentrate” for “hrs”; assay type: cell-based; procedure, shortened: as §5
[14] = Selectivity index, ratio of IC50 for human SAE cells lacking FASN expression to IC50 for human PC9 cells harboring FASN expression and EGFR delE746-A750 mutant; procedure, shortened: as §2
A549 = assay: Antiproliferative activity against human A549 cells expressing FASN assessed as reduction in cell viability after 72 hrs by MTS assay; assay type: functional, cell-based; settings: A549, 72 h; procedure, shortened: as §1
[15] = Selectivity index, ratio of IC50 for human SAE cells lacking FASN expression to IC50 for human A549 cells expressing FASN
Procedure, shortened: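 The ratio IC50(SAEC)/IC50(NSCLC line) was calculated from 72 h MTS viability IC50 values.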

PC-9 [16] = assay: Antiproliferative activity against human PC9 cells harboring FASN expression and EGFR delE746-A750 mutant assessed as cell viability at 100 uM after 72 hrs in presence of exogenous lipid concentrate by MTS assay; assay type: functional, cell-based
Procedure, shortened: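 PC-9 cells seeded at 3 × 10^3 cells/100 µL in RPMI 1640 and left to attach overnight. Compound added as for the viability assay, with DMSO at 0.1% v/v. After 6 h at 37 °C and 5% CO2, chemically defined lipid concentrate was added to 2% v/v final. Incubation then continued 72 h. Viability was read by MTS absorbance at 490 nm against untreated cells, in triplicate.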

[17] = biological target: Fatty acid synthase (Homo sapiens) (UniProt P49327); assay: Inhibition of full length human FASN transfected in HeLa cell lysates at 150 uM using acetyl Co-A/malonyl Co-A as substrate preincubated with enzyme for 2 hrs followed by substrate addition measured after 10 mins in presence of NADPH by microplate reader analysis; assay type: subcellular; settings: Lysate
Procedure, shortened: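 Human FASN was made by coupled in vitro translation of a FASN plasmid; the legend calls this HeLa cell lysate. Lysate was diluted 3:7 in 100 mM potassium phosphate pH 6.5 with 1 mM EDTA, then preincubated with compound for 2 h at 37 °C. Buffer containing acetyl-CoA (55 µM) and NADPH (330 µM) was added, and the reaction started with malonyl-CoA solution (500 µM). A340 was read at 0 and 10 min, and inhibition taken against untreated lysate. Triplicates.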

Sequence of Fatty acid synthase (Homo sapiens) (P49327 whole entry, looked up): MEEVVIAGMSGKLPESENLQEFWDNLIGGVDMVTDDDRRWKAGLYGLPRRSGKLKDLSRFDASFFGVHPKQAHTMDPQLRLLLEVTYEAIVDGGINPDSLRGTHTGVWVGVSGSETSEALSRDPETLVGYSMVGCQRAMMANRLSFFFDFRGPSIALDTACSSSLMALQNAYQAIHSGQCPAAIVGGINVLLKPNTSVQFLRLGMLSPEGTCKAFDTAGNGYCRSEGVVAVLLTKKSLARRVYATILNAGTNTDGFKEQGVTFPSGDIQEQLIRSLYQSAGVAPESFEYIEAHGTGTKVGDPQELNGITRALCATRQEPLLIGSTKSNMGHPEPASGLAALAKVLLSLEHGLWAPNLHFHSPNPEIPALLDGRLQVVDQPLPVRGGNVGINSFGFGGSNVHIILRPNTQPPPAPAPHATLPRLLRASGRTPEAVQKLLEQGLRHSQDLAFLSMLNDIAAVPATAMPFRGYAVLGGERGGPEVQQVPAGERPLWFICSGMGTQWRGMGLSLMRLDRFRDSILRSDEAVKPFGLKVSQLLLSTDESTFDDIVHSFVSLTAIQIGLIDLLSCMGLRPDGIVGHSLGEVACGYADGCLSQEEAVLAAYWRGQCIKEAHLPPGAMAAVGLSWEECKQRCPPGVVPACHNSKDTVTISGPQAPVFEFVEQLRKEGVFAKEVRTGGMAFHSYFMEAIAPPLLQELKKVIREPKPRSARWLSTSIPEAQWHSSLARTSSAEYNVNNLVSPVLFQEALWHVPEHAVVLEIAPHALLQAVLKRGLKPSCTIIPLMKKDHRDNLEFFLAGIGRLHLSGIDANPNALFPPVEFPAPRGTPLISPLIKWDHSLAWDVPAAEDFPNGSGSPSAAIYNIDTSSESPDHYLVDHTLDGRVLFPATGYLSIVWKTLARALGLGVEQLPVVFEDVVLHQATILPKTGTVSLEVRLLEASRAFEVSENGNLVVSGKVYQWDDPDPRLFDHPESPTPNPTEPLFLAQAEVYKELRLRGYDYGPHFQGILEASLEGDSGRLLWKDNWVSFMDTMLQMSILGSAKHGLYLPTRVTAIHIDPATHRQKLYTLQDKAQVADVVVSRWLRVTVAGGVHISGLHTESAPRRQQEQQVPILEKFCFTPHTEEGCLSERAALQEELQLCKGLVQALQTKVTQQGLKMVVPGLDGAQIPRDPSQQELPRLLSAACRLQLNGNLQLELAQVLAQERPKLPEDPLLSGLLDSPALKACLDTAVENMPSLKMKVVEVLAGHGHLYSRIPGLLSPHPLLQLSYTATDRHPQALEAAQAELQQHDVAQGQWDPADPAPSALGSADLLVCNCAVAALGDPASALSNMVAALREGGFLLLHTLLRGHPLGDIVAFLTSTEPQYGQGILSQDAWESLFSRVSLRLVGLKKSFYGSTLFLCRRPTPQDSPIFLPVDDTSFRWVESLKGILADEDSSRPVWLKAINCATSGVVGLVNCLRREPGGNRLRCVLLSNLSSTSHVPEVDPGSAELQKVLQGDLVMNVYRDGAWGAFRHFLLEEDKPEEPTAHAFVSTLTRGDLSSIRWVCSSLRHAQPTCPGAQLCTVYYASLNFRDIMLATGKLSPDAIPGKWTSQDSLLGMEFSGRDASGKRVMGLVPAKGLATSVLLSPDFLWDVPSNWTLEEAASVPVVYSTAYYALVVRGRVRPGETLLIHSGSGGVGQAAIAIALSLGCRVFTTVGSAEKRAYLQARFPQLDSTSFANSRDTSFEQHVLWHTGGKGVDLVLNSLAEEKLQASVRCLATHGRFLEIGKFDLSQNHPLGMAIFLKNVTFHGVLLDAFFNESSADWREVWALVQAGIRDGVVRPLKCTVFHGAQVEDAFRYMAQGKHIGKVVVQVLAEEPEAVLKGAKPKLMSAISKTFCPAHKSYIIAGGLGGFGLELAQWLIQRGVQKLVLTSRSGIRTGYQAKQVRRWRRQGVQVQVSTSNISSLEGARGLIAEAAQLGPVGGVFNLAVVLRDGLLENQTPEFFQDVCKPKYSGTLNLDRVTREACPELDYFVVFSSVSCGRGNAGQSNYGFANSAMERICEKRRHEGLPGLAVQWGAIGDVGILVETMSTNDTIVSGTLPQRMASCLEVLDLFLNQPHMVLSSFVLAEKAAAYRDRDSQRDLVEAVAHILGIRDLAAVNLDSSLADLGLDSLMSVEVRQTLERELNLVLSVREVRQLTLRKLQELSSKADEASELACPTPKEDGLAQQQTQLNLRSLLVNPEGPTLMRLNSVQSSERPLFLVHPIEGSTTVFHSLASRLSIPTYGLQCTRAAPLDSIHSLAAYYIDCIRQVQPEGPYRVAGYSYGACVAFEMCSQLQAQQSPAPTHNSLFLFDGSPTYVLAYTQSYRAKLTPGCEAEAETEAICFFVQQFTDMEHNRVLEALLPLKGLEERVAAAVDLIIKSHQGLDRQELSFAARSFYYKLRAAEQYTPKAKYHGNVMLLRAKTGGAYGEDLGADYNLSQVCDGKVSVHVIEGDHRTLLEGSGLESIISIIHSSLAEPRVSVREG

## O=C(O[C@@H]1Cc2c(O)cc(O)cc2O[C@@H]1c1cc(O)c(O)c(O)c1)c1cc(O)c(O)c(O)c1 [EPIGALOCATECHIN GALLATE]
NCI-H1703 [1]
  IC50: 17.1 µM
[2]
  Ratio IC50: 6.4
NCI-H1299
  IC50: 20.6 µM
[3]
  Ratio IC50: 5.3
NCI-H1650
  IC50: 24.8 µM
[4]
  Ratio IC50: 4.4
PC-9 [5]
  IC50: 77.4 µM
[6]
  IC50: 110 µM
NCI-H1703 [7]
  Activity: Active
PC-9 [8]
  Activity: Active
[9]
  inhibition: inactive
[10]
  Ratio: 0.06
[11]
  Ratio: 0.89
[12]
  Ratio: 0.14
[13]
  Ratio: 0.67
[14]
  Ratio IC50: 1.4
A549
  IC50: 185 µM
[15]
  Ratio IC50: 0.6
PC-9 [16]
  inhibition: inactive
[17]
  inhibition: Active

Reference: ChEMBL document CHEMBL4406830, “Galloyl esters of trans-stilbenes are inhibitors of FASN with anticancer activity on non-small cell lung cancer cells” (Eur J Med Chem, 2019)
